According to the EternaBench riboswitch data:

Tested on: MS2 coat protein
Test: apparent Kd, MS2 coat protein; higher = weaker binding; RNA-MaP array; FMN 200 µM where present
Outline: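 SNAP-549-labelled MS2 coat protein, doubled from 0.7 or 1.5 nM to 3 µM, was titrated over designs transcribed by stalled E. coli RNA polymerase on Illumina sequencing-chip clusters. Titrations were run without and then with constant ligand in 100 mM Tris-HCl pH 7.5, 80 mM KCl, 4 mM MgCl2, BSA, DTT, yeast tRNA and Tween-20. The apparent Kd is the median of filtered per-cluster fits to green signal normalised to red-channel RNA signal and control-cluster median Fmax.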

[1] = designed as: OFF switch for flavin mononucleotide, no ligand
[2] = ligand present: flavin mononucleotide, designed as: OFF switch for flavin mononucleotide
[3] = designed as: ON switch for flavin mononucleotide, no ligand
[4] = ligand present: flavin mononucleotide, designed as: ON switch for flavin mononucleotide

| Sequence | apparent Kd [1] | apparent Kd [2] | apparent Kd [3] | apparent Kd [4] |
| --- | --- | --- | --- | --- |
| UGCUGGUGACAGCAUCCAUCAAAACAUGAGGAUCACCCAUGUAGAAGGCUGUACGGUUACCGUACAGAGGAUAUACAAUGAUGA | 13.9 nM | 22.2 nM | – | – |
| UACAUGAGGAUCACCCAUGUUUUGUCGUGUAUGGUAUUUAUCUAGGAUAUCAAUCUAUGUAUUUAUGAGAAGGAGAAUAUUAAU | 41.8 nM | 37.3 nM | – | – |
| GUUGUUCGAGGAUAUACAUGAGGAUCACCCAUGUGUGUUGUGGGCGACGUUCGUUUAUGUAGAAGGCGAGCGGC | 63.3 nM | 92.1 nM | – | – |
| UCGGUUACAUGAGGAUCACCCAUGUCUCGGGCCCUAUUUAGCAGAAGGCCAGCUGGGCUACGGAUGGAGGAUAUGCUUAUGGCC | – | – | 147 nM | 36.5 nM |
| GGCGAACGGGCUAACAUGAGGAUCACCCAUGUGGACUCAUGGUAGGAUAUGCUGUACAAAGUACAGCAGAAGGGCCGGUGAGCC | – | – | 142 nM | 445 nM |
| UCGUUUAUACAAGGAUAUCAAUUUUAGCUUAAUUCAACAUGAGGAUCACCCAUGUAACUAUGGAGUGAGAAGGUGUAAUGGCUU | – | – | 522 nM | 222 nM |
| AAACACGGACAUGAGGAUCACCCAUGUGGCGAAAGCCUUGGGAGAAGGCAGUAUGCAAAGCAUUCUGAGGAUAUCCAUACCGUG | – | – | 18.4 nM | 6.63 nM |
| AGCUACGUUUCGUAGCAGUGUCAUCGAGAAGGCCCUUACGUGACAACAUGAGGAUCACCCAUGUGGGAGGAUAUCGAUGAUACA | – | – | 11.8 nM | 11.5 nM |
| UAUUAUCACGAAGGAUAUGCUUACAUGAGGAUCACCCAUGUAUGUAUAUUGAUCCAGCGUAUUGAGCAGAAGGUCGUGAGUAAA | 21.8 nM | 75.8 nM | – | – |
| CGCGAACAGGUUAACAUGAGGAUCACCCAUGUGGACUCAUGGUAGGAUAUCGGGAAGGAGGAAACCGAGAAGGGCCGGUGAGCC | – | – | 324 nM | 107 nM |
| GCGUACAUAUCAGGAUAUCAUAUUAUUGUUUUACUCAGUGUAUACAUGAGGAUCACCCAUGUUCUUGAGAAGGGAUAUGUACGC | 8.22 nM | 9.91 nM | – | – |
| CCGAAUAAGCAGGAUAUCGAAUCGGAAACGAUUCGAGAAGGGUUAACAUGAGGAUCACCCAUGUUCCUUAACGG | 20.3 nM | 22.2 nM | – | – |
| UCCUCUUUGAAGAAGGCGUGGUUAUGCAAGCCGCGAGGAUAUUCACAUGAGGAUCACCCAUGUGGAUUUCAGUCCGCUCAAAAC | 11.9 nM | 61.8 nM | – | – |
| AAAUAAGUUGCAGGAUAUUAUUUUUAAUAAAUAUAAGAAGGGCAACAAACCUCACAUGAGGAUCACCCAUGUACCCAUGUAUCU | 64.3 nM | 35.6 nM | – | – |
| GUGCCUAACUAGAAGGCCCAAUGCAAAGCAUCGGGAGGAUAUGGGUUUAAUAAAUAAACAUGAGGAUCACCCAUGUGGCACAAA | – | – | – | 10.4 nM |
| ACGGCCUUACAUGAGGAUCACCCAUGUGAGUAUGGAGUUACACAGGAUAUCCGCGUGGCAGGCAAGGAGAAGGGUGUAUUAGGA | – | – | 70 nM | 21.9 nM |
| AGGACGAGGCAGAAGGGACAUGAGGAUCACCCAUGUACCGUGGUUCAGCAGUCAGGAUAUGCCGUACGUAAACAUAUCGUAAGA | 10.3 nM | 71 nM | – | – |
| UAUGUUUUAGGAUAUUGUACUGCUGACAUGAGGAUCACCCAUGUAUGCUAACUCGGUUGUCGAGAAGGAGAAUAUG | 59.4 nM | 44.2 nM | – | – |
| UGUUGUAUUACAGGAUAUCUAUUAGAUUUAUUUAGAGAAGGGUAUUCACAUGAGGAUCACCCAUGUAUAUACGAGGAAGUUGUG | – | – | 57 nM | 58.6 nM |
| AGGAGAAAUGUAGGAUAUGGAUAUAUAUAUGGGCAAAGCGCAUAUAUAUAUCCAGAAGGACAUGAGGAUCACCCAUGUUUCCCU | 11.8 nM | 13 nM | – | – |
| GCUGACGAUGUAGGAUAUCAGUAUAAUAAAUACUGAGAAGGACAUGAGGAUCACCCAUGUAAACUCCGUCAGCAGAGGAAACUC | 19.6 nM | 24.1 nM | – | – |
| GAUUCGGGAGGAUAUACAUGAGGAUCACCCAUGUGUUUUUUGUGUGUUAUGUUAUCAUGUAGAAGGUUUGGGUC | 286 nM | 260 nM | – | – |
| ACUAGGCGAGGAUAUACAUGCUUAACGCAGGAAAAGCUGCGACAUGAGGAUCACCCAUGUAGAAGGCGCAAAUA | 15.7 nM | 115 nM | – | – |
| GCUAGUAUUGCAGGAUAUUGUGUUUAAUUAUGGCAAGAAGGGCAUUACAUGAGGAUCACCCAUGUUUUCCUUAGUCAUACUAGC | 5.57 nM | 6.63 nM | – | – |
| GGGCGUUGGGAGAAGGUACAUUAAAUUAGUUUAACAUGAGGAUCACCCAUGUAAGGAUAUCCCAUCGUGUAAUAUUAUACAGCC | 11 nM | 13.8 nM | – | – |
| CUAGCGGAUGUAGGAUAUCGGACUGUUUCAGUCUGAGAAGGACAUGAGGAUCACCCAUGUAUUGCUGCGUGAGUAGCACGCUAG | 19.1 nM | 30.2 nM | – | – |
| AAUAUGAGCUGGAAUAAACCUAAAACAUGAGGAUCACCCAUGUAGGAUAUCAGCACGAUAAGUGCUGAGAAGGACAACCAGCUC | 14.4 nM | 13.9 nM | – | – |
| UGGCUACAUGAGGAUCACCCAUGUCAGGAUAUGCCGUCGGCUUGCCUUCGUCGUUCGGGUAGAAGGGACUGCGG | 28.1 nM | 28.1 nM | – | – |

| Sequence | apparent Kd [1] | apparent Kd [2] | apparent Kd [3] | apparent Kd [4] |
| --- | --- | --- | --- | --- |
| GCUUGUGAAGGAUAUACUGGCGGCGUGCGCUCGGCGCGCGCACAUGAGGAUCACCCAUGUAGAAGGUCAAACGU | 14.3 nM | 13.1 nM | – | – |
| GGAGAUACAUGAGGAUCACCCAUGUAGGAUAUCUAGUAUAUAUAUGGCGAAAGCCAUAUAUAUAUAGAGAAGGGCGUACACACC | 9 nM | 7.91 nM | – | – |
| CUUUUGUGAGGAUAUCAGUGGUAAAACAAUAGUAUUACUACUGAGAAGGCACAUGAGGAUCACCCAUGUUCCUC | 47.1 nM | 304 nM | – | – |
| GUCUUUUUACAGAAGGUGUUUUACAUGAGGAUCACCCAUGUUUAUAUGUUUAAAUUUGAUAUUUACAAGGAUAUGUACUAAUCU | – | – | 25.3 nM | 17.4 nM |
| CCGAUAAUGUAGGAUAUCGUAUCGGAAACGAUACGAGAAGGGCAAACAUGAGGAUCACCCAUGUUCCUUAACGG | 17.4 nM | 18.5 nM | – | – |
| AUUUGACACGUAGGAUAUCGCUUAAAUUUAACACGAGAAGGACGAACAUGAGGAUCACCCAUGUAUCAUGGUGUAGAUAAUUUG | 54.5 nM | 216 nM | – | – |
| CUAAAUCAUGUAGGAUAUGCAUGGCGAAGCUACGCAGAAGGACAUGAGGAUCACCCAUGUCAGAACGUCUGCGUUCAGACGUUG | 17.7 nM | 58 nM | – | – |
| UUGGACGUCGUAGGAUAUGUAGGAUAUUCCUACAUGAGGAUCACCCAUGUUGACAUGGAAGAAGGACAGAAGGAAGAUGUCCAU | – | – | 776 nM | 13.9 nM |
| UCAUUUAAUACAGGAUAUGUUAGUAUACAGUUGAUUGGUUAUUACAUAAUAACAGAAGGGUAGAACAUGAGGAUCACCCAUGUA | – | – | 254 nM | 131 nM |
| AAUUAGUGUGUGAGGAUAUUGGUGGAAUGACAUAUUAAGAAGGCACAUGAGGAUCACCCAUGUGGGAUGUCACG | 10.9 nM | 13.6 nM | – | – |
| UCAUUAUAAAUCCAUCAUAACUACAUGAGGAUCACCCAUGUGCAGGAUAUCGAUGGUUUAACUAUCGAGAAGGGCAAUUACAGA | 31.9 nM | 72.1 nM | – | – |
| GUCUUACAUGAGGAUCACCCAUGUGAGGAUAUCCGCGGCGCCGGGUUUCCGGCGCCGCGGAGAAGGCGCGUGUU | 19.2 nM | 22.3 nM | – | – |
| GGGUACAUCGGAGGAUAUCAGGUAAAUACAUGAGGAUCACCCAUGUCGAUGGAGACAUCGGAGAUUGAGAAGGCCGAUGUACCG | – | – | 7.6 nM | 5.13 nM |
| UUACAUACAAAUGUACAUGAGGAUCACCCAUGUUUGUUGGGAAGAAGGGUAACAGUACUACACAUACAGGAUAUUUCACAAAUA | – | – | 54 nM | 34 nM |
| UUAGAAUUGCAAGGAUAUCUAAUUUAGAUAGUAAGAGAAGGUGCUUGAUAGUUACAUGAGGAUCACCCAUGUUUUUGGGUUUAU | – | – | 545 nM | 412 nM |
| GGAUGACAAAGUCAUCCUAUUCGAACAUGAGGAUCACCCAUGUAGGAUAUGCUACAGAAACUGUAGCAGAAGGACAUGUGCUUU | 34.1 nM | 151 nM | – | – |
| GGACGUCACAUUUACAUGAGGAUCACCCAUGUCUCUUGAUAUGAGGAUAUGUAUACGAAUCGUAUACAGAAGGCAUGGACGUCC | – | – | 71.7 nM | 29.8 nM |
| ACGGAACAUGAGGAUCACCCAUGUAUCUGAGAUAUGGUCUCACAGGAUAUUCAGAGUUGCCAAUCGGAGAAGGGUGACACCAGA | – | – | 78.5 nM | 43.5 nM |
| ACUGCAUAGGCAGGAUAUGCAAAAGCAGAUGCAAAGCAUUUGAAUAACACAUGAGGAUCACCCAUGUAGAAGGGCCUGUGCAGU | 20.1 nM | 20.2 nM | – | – |
| UCAGAGGCUGACAUGAGGAUCACCCAUGUUAGAUUGUUAUGUCAGGAUAUUAUCUGGCAACCAGAUGAGAAGGGACCCUCUGUG | – | – | 22 nM | 7.67 nM |
| UUGCUCGUGUGAGGAUAUGCCGCCGUUUCGGCUGCAGAAGGUACUCUGUUACAUGAGGAUCACCCAUGUCUCUGUUGUUUCGUG | – | – | 39 nM | 47.5 nM |
| GGACGACACAUGAACAUGAGGAUCACCCAUGUAAAUUCUCAUGAGGAUAUGGAUCCUAAUUGGAUCCAGAAGGCAUGGUCGUCC | – | – | 1150 nM | 380 nM |
| AUGCCAGAAGGAUAUACAUGAGGAUCACCCAUGUCAUGUUUGAUUCGCCCGCAGGGCUGUAGAAGGUCUGGCAU | 65.2 nM | 543 nM | – | – |
| GUUUGUUAUUAGAAGGUGCCAGCGAGAGCUGCAACAUGAGGAUCACCCAUGUGUCGGUGACGACGCAAGGAUAUGGUGGUGGAU | – | – | 402 nM | 193 nM |
| CGAGUGAUAGGAUAUACACCUUUUCAGAACAUGUGGCUGUUACAUGAGGAUCACCCAUGUAGAAGGAUCAAGCG | 65.8 nM | 66.3 nM | – | – |
| ACAUGAGGAUCACCCAUGUUGAAUGAGGAUAUUUGACUGCGCAUGAGGUUCUCCCAUGUUCAACCGGAGAAGGUAUUAAUAAUU | – | – | 267 nM | 160 nM |
| AAAUGCGUAAAGGACACAUGAGGAUCACCCAUGUUUCUGUCCAAGGAUAUGAGGUGAAUGAUCCGUCAGAAGGUGGACUUGCUU | – | – | 114 nM | 220 nM |
